Test results taken from ChEMBL document CHEMBL3045336, “Synthesis of 1-triazolyl-4-trimethylsilyl-2-butanol and 1-triazolyl-5-trimethylsilyl-2-pentanol derivatives and an investigation of their fungicidal activities” (Chem Pharm Bull (Tokyo), 2003).
≈ marks a conversion by molar mass, not a printed value.

Legend:
[1] = tested on: Rhizoctonia solani; experiment: Fungicidal activity against Rhizoctonia solani assessed as mycelial growth inhibition after 3 days; assay type: functional, organism-based
In short: (§1)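 Mycelial agar discs (4 mm) placed on potato dextrose agar plates containing test compound and incubated at 25 °C. Pyricularia oryzae was incubated for 7 d and Rhizoctonia solani for 3 d.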

[2] = tested on: Pyricularia grisea; experiment: Fungicidal activity against Magnaporthe oryzae assessed as mycelial growth inhibition after 7 days; assay type: functional, organism-based, Pyricularia oryzae; in short: as §1
[3] = tested on: Blumeria hordei; experiment: Fungicidal activity against Blumeria graminis f. sp. hordei infested first-leaf stage of barley seedlings assessed as growth inhibition applied as spray after 10 days under green house conditions; assay type: functional; conditions: 240 h

| SMILES | IC50 [1] | IC50 [2] | MIC [3] |
| --- | --- | --- | --- |
| C[Si](C)(C)CCC(O)(Cn1cncn1)c1ccc(F)cc1 (configuration not stated) | > 1 ppm | 10 ppm | 3 µg/mL (≈ 9.76 µM) |
| C[Si](C)(C)CCC(O)(Cn1cncn1)c1ccc(Cl)cc1 (configuration not stated) | > 1 ppm | > 10 ppm | 3 µg/mL (≈ 9.26 µM) |
| C[Si](C)(C)CCC(O)(Cn1cncn1)c1ccc(Br)cc1 (configuration not stated) | > 1 ppm | > 10 ppm | 3 µg/mL (≈ 8.14 µM) |
| C[Si](C)(C)CCC(O)(Cn1cncn1)c1ccccc1 (configuration not stated) | > 1 ppm | > 10 ppm | 3 µg/mL (≈ 10.4 µM) |
| Cc1ccc(C(O)(CC[Si](C)(C)C)Cn2cncn2)cc1 (configuration not stated) | > 1 ppm | > 10 ppm | > 3 µg/mL |
| COc1ccc(C(O)(CC[Si](C)(C)C)Cn2cncn2)cc1 (configuration not stated) | > 1 ppm | > 10 ppm | > 3 µg/mL |
| C[Si](C)(C)CCC(O)(Cn1cncn1)c1ccc(F)cc1F (configuration not stated) | 0.12 ppm | 3.1 ppm | 0.3 µg/mL (≈ 0.922 µM) |
| C[Si](C)(C)CCC(O)(Cn1cncn1)c1ccc(Cl)cc1Cl (configuration not stated) | 0.05 ppm | 2.57 ppm | 0.3 µg/mL (≈ 0.837 µM) |
| C[Si](C)(C)CCCC(O)(Cn1cncn1)c1ccc(F)cc1 (configuration not stated) | 0.42 ppm | > 3 ppm | 3 µg/mL (≈ 9.33 µM) |
| C[Si](C)(C)CCCC(O)(Cn1cncn1)c1ccc(Cl)cc1 (configuration not stated) | 0.61 ppm | > 3 ppm | 1 µg/mL (≈ 2.96 µM) |
| C[Si](C)(C)CCCC(O)(Cn1cncn1)c1ccccc1 (configuration not stated) | > 1 ppm | > 10 ppm | 3 µg/mL (≈ 9.89 µM) |
| C[Si](C)(C)CCCC(O)(Cn1cncn1)c1ccc(F)cc1F (configuration not stated) | 0.01 ppm | 0.89 ppm | 1 µg/mL (≈ 2.95 µM) |
| C[Si](C)(C)CCCC(O)(Cn1cncn1)c1ccc(Cl)c(Cl)c1 (configuration not stated) | 1.94 ppm | > 10 ppm | > 3 µg/mL |
| C[Si](C)(C)CC(O)(Cn1cncn1)c1ccc(F)cc1 (configuration not stated) [SIMECONAZOLE] | 0.04 ppm | 1.09 ppm | 0.3 µg/mL (≈ 1.02 µM) |
